# ABCB6 inh MLPCN: inhibitors of human ABC transporter ABCB6; K562-ABCB6 porphyrin accumulation, flow cytometry, 1 h; stronger effect = lower value; fluorescence ratio to DMSO, % at 10 µM; hit rate 0.19% among 360,000; AID 602162;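 active means fluorescence ratio to DMSO below 75%, the collection mean minus 3 SD; inconclusive means too few cells collected in the well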;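 further: signal is porphyrin accumulated inside mitochondria; 100% equals median channel fluorescence of DMSO control wells; lower ratio means ABCB6 inhibition with less porphyrin fluorescence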
# p97 ATPase inh: inhibitors of human p97 ATPase; recombinant p97 ATPase, Kinase-Glo ATP luminescence, 3 h; hit rate 0.42% among 220,000; inhibition, % at 8 µM; AID 1481; in the data active means inhibition above about 15%;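 further: 0% = DMSO vehicle and 100% = wells lacking enzyme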
# HSV augment: increases HSV replication in cells | hit rate 0.005% among 220,000 | HSV replication augmentation in cells, fold increase | maximum fold increase | AID 1956; in the data active means maximum fold increase above about 1.5; inconclusive means no clear call, values can overlap the other calls; tested in PC3 cells
# ABCB1 block: human ABCB1 inhibition, ABCG2 as counter-screen; P08183; CCRF-Adr cells, JC-1 efflux, flow cytometry; inhibition, % at 6.6 µM; hit rate 0.067% among 190,000; in the data active means inhibition above about 40%;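 further: 0% = vehicle and 100% = reference inhibitor; higher value means more JC-1 retained so stronger ABCB1 efflux block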
# Target sequence (P08183 whole entry, looked up): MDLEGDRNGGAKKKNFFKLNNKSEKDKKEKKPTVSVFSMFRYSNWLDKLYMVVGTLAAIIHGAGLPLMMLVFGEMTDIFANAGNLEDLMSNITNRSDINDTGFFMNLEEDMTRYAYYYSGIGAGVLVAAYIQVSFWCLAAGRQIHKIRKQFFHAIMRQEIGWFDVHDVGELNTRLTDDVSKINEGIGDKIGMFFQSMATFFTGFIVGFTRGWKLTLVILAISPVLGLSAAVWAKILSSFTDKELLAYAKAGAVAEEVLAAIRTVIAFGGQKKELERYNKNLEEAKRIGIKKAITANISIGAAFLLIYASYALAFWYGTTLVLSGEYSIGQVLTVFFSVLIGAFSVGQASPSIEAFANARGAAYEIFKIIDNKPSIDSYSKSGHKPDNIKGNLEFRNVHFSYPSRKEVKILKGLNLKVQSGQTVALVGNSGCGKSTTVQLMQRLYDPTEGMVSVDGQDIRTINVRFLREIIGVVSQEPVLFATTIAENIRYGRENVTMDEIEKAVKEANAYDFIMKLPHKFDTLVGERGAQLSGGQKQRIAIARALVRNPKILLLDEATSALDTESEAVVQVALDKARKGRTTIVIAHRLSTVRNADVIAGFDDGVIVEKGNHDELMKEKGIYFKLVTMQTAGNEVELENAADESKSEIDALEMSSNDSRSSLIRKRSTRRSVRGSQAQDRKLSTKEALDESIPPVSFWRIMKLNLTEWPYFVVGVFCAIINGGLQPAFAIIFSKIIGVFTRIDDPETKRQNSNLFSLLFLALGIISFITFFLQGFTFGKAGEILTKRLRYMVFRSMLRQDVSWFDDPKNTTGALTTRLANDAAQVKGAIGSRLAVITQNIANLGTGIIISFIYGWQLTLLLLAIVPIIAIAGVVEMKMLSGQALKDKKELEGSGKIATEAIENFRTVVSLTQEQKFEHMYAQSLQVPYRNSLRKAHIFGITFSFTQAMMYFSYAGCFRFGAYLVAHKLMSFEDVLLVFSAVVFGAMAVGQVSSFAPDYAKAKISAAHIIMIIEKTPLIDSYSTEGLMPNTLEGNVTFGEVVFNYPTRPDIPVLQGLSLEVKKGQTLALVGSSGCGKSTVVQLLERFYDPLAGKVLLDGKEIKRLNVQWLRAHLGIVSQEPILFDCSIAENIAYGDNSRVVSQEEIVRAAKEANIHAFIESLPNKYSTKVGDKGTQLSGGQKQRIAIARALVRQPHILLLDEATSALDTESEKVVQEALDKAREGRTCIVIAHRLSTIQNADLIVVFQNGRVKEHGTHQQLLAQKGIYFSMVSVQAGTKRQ
# Rad51 HR inh: Rad51 (human) homologous recombination inhibition; Q06609; hit rate 0.085% among 200,000; inhibition, % at 10 µM; hRad51 DNA strand exchange, fluorescence dequenching;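 active means inhibition above 40% at the single screening dose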;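 further: 0% = DMSO control wells and 100% = blanks with heterologous ssDNA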
#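 Material: Human Rad51 nucleoprotein filaments preassembled on unlabelled ssDNA | Also added: Labelled 47-mer dsDNA for strand exchange | Dosing: Single dose, 10 µM final compound | Schedule: 30-min compound preincubation and 15-min exchange, both room temperature | Technique: Fluorescence dequenching at 485/520 nm | Measure: Percent inhibition relative to plate controls and blanks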
# ABCG2 inh: inhibitors of human ABCG2 transporter, ABCB1 counter-screen; IgMXP3 cells, JC-1 efflux, flow cytometry; inhibition, % at 6.6 µM; hit rate 0.1% among 190,000;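 active means inhibition above 80%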;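 further: 0% = DMSO and 100% = nicardipine control wells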
#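 test system = two drug-resistant human cell lines, ABCG2 and ABCB1 | amount = 3 million cells/mL final, two lines in 1:1 ratio | reagent = JC-1 transporter substrate | doses = one concentration, 6.6 µM final | incubation = 10 min at 25 °C | signal = flow cytometric JC-1 green MFI at 530 nm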
# An asterisk follows results filed as active; i = inactive; ? = inconclusive; . = no result shown; + = active, no number. Sampled rows, rich in hits. Any-hit rate of the full collection: about 0.55%.
SMILES,ABCB6 inh MLPCN,p97 ATPase inh,HSV augment,ABCB1 block,Rad51 HR inh,ABCG2 inh
COC(=O)COc1ccc(S(=O)(=O)NCCC2=CCCCC2)cc1C,95.0,3.6,i,0.7,45.2*,19.0
O=C(Nc1ccccc1)C(Cc1ccccc1)c1ccccc1 (centres undefined),100.0,.,.,.,.,.
CSC1=NSC2=NC(=O)/C(=C/c3coc4ccc(O)cc4c3=O)C(=N)N12,303.0,9.7,?,+,i,0.8
COC(=O)Cc1ccc(OC2(C)CCN(Cc3ccccc3)C2)cc1 (centres undefined),91.0,.,.,.,.,.
NNC(=O)CNC(c1ccccc1)c1cc(Br)ccc1NC(=O)CCN1CCOCC1 (centres undefined),99.0,18.6*,i,0.6,9.5,1.8
Nc1ccc(O)c(-c2nc3ccccc3s2)c1,95.0,-4.1,i,-1.2,-3.7,-9.9
CC(C)=C1C(=O)NN(c2ccc(F)c(Cl)c2)C1=O,100.0,20.4*,i,-0.7,-11.3,-2.5
O=C(CSCc1ccc(F)cc1)Nc1nc2c(s1)CCCC2,95.0,-8.4,i,-0.1,66.0*,47.7
COc1ccc2c(c1)c(C(=O)CN1CCOCC1)c(C)n2C,97.0,-4.0,i,0.6,-6.8,4.9
O=c1[nH][nH]cc1C=Nc1ccccc1O,68.0*,-3.2,i,0.2,-2.4,0.5
Cc1c(CC(=O)NCC(=O)NCC(=O)N[C@@H](Cc2ccccc2)C(=O)O)c(=O)oc2c(C)c(O)ccc12,106.0,.,.,.,.,.
Cc1ccccc1NC(=O)NCC1CCCO1 (centres undefined),105.0,1.1,i,0.7,42.4*,2.2
O=C(CN(Cc1ccco1)C(=O)CCC(=O)Nc1nccs1)NCc1ccccc1,92.0,1.9,i,0.4,124.7*,-9.9
Cc1ccc(-c2ccc(=O)n(CC(=O)NCc3ccc(F)cc3)n2)cc1,95.0,2.4,i,-0.4,50.3*,2.1
O=C(Nc1ccc2c(c1)OCCO2)c1cccc(S(=O)(=O)N2CCCCC2)c1,101.0,-0.9,i,-0.2,121.7*,9.9
O=S1(=O)CCC(NC(=S)Nc2ccc(Cl)cc2)C1 (centres undefined),73.0*,5.7,i,-1.6,-1.5,-8.9
CCOC(=O)C(=NCC1CCCO1)NNc1ccccc1Cl (centres undefined),96.0,-1.8,i,.,43.9*,.
CCC(C(=O)Nc1ccccc1)c1ccccc1 (centres undefined),102.0,3.6,i,.,2.3,172.5*
Cc1cc(Cl)c(S(=O)(=O)Nc2ccc3c(c2)OCCO3)cc1OCC(=O)NC1CCCCC1,73.0*,5.8,i,6.5,-3.8,16.7
CCOC(=O)c1sc2cc([N+](=O)[O-])cc(SCC(=O)OC)c2c1N,171.0,-4.8,i,2.8,-5.3,40.1
Cc1nn(-c2ccccc2)c2c1C(c1ccc([N+](=O)[O-])cc1)C(C#N)=C(N)O2 (centres undefined),102.0,5.8,i,.,5.6,.
COCCNC(=O)C1CCCN(C(=O)c2ccnc(Cl)c2)CC1 (centres undefined),104.0,.,.,.,.,.
CCN(C(=O)CSc1nnc(-c2ccncc2)n1-c1ccccc1)C1CCS(=O)(=O)C1 (centres undefined),95.0,-0.2,i,0.0,-21.0,-0.7
CCc1ccc(C(=O)/C=C/NCc2ccc(F)cc2)cc1,99.0,-2.9,1.5*,0.6,-0.4,11.0
C[C@H]1COc2cc(N3CCC[C@H]3CO)ccc2S(=O)(=O)N1,101.0,.,.,.,.,.
SMILES,ABCB6 inh MLPCN,p97 ATPase inh,HSV augment,ABCB1 block,Rad51 HR inh,ABCG2 inh
CC(C)C(C(=O)O)N1C(=O)/C(=C/c2cccn2C)SC1=S (centres undefined),104.0,-1.3,i,1.3,-89.5,2.8
Nc1c(C(=O)N/N=C/c2cccnc2)oc2nc(-c3ccccc3)cc(-c3ccco3)c12,99.0,14.6*,i,.,-293.5,.
COc1ccc(CCC(=O)N2CCN(S(=O)(=O)c3ccc(OC)c([N+](=O)[O-])c3)CC2)cc1,91.0,.,.,.,.,.
Cc1cccc(OCC(=O)N/N=C\c2cccn2C)c1C,67.0*,-0.3,i,0.6,.,11.1
O=C(COC(=O)Cc1c[nH]c2ccccc12)Nc1cccc(Br)c1,96.0,.,.,.,.,.
CC(=O)c1cccc(-c2ccnc3c2CC(C(=O)Nc2ccccc2)O3)c1 (centres undefined),95.0,.,.,.,.,.
O=C(CCl)Nc1cccc(Oc2cnccn2)c1,7.0*,.,.,.,.,.
O=C1C(Cl)=C(Nc2ccc(O)cc2)C(=O)c2ccccc21,66.0*,-6.6,i,.,.,.
O=C(CCN1C(=O)C2C3CCC(C3)C2C1=O)OCC(=O)c1ccccc1 (centres undefined),91.0,.,.,.,.,.
CCCOC(=O)c1cccc(NC(=O)COc2ccc([N+](=O)[O-])cc2)c1,91.0,0.6,i,63.3*,23.5,8.9
NNC(=O)c1oc2nc(-c3ccco3)cc(-c3ccco3)c2c1N,115.0,-2.5,?,.,-28.9,.
COc1ccc(C(=O)N/N=C/C(C)c2ccccc2)cc1OC (centres undefined),91.0,15.6*,i,0.2,-6.4,0.4
O=C1NC[C@H](CCCCN2CCN(CCc3ccc(O)cc3)C(=O)C2=O)N(CCc2ccc(O)cc2)C1=O,92.0,.,.,.,.,.
Cc1ccc(/C=N/Nc2nc(N3CCOCC3)nc(N3CCOCC3)n2)o1,91.0,-0.4,i,3.4,-2.1,13.0
CC1(C(=O)NCC2CC2)Cc2c(-c3ccc4c(c3)OCO4)ccnc2O1 (centres undefined),97.0,.,.,.,.,.
O=c1c2cc(N3CCOCC3)ccc2[nH]c(=S)n1CCCN1CCCCCC1,100.0,5.9,i,0.8,-1.3,5.5
Cc1ccccc1Oc1cc(-n2ncc(Cl)c(Cl)c2=O)ncn1,60.0*,4.2,i,0.4,5.0,0.5
COc1ccc(N2CC(C(=O)N/N=C/c3ccc(C)cc3)CC2=O)cc1 (centres undefined),90.0,14.7*,i,0.7,2.3,6.8
CCNc1nc(C)nc2c1oc1ccccc12,67.0*,5.6,i,0.7,4.5,5.1
COc1ccc(S(=O)(=O)NC(=O)C2(C)CCN2C(=O)Cc2ccc(-c3ccccc3)cc2)cc1 (centres undefined),98.0,.,.,.,.,.
O=C(NCCc1ccccc1)C(c1cccs1)N(C(=O)CCl)c1ccc(Cl)cc1 (centres undefined),33.0*,-5.0,i,2.2,.,4.9
Oc1cccc(Nc2nc(O)c(/C=C3\C=Nc4ccccc43)s2)c1,134.0,32.1*,.,.,-376.4,.
COc1ccc(N(C)S(=O)(=O)c2cccc(C(=O)N3CCN(S(=O)(=O)c4ccc(C)cc4)CC3)c2)cc1,98.0,.,.,.,.,.
CCC(=O)N1Cc2cc(C(=O)Nc3nccs3)nc(-c3cccc(-c4ccccc4OC)c3)c2[C@H]1CCO,97.0,.,.,.,.,.
CNc1cc(-c2cccc(OC)c2F)nc2ccnn12,95.0,.,.,.,.,.
